Rows were chosen to be rich in hits. Some 3.2% of all compounds tested hit in one or more screens of this group.
AF4-AF9 inh: blocks AF4 peptide binding to human AF9 | AID 651704 | P42568 | inhibition, % at 10 µM | AlphaScreen, biotin-AF4 peptide binding to FLAG-AF9 | actives 0.47% (n = 350,000);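 active = every replicate reaching a set inhibition limit, whatever the replicate mean, cut at about 25% in these data; inconclusive = mean inhibition reaches that limit but some replicates miss it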
Target sequence (P42568 whole entry, looked up): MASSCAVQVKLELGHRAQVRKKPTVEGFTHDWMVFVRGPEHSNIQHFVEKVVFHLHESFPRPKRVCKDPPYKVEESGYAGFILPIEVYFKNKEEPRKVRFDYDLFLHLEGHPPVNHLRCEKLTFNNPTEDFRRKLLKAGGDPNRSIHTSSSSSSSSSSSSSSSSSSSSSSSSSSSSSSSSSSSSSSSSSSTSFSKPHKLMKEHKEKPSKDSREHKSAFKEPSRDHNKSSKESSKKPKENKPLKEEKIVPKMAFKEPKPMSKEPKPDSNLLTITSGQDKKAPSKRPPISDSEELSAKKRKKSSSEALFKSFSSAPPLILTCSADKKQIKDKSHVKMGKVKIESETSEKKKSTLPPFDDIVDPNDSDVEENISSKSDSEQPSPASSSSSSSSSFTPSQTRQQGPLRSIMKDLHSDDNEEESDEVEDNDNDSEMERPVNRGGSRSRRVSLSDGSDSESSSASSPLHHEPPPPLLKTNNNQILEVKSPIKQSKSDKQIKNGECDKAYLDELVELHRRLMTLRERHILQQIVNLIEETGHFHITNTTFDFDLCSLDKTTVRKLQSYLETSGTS
S100A4 MyoIIA: inhibitors of human S100A4 binding to myosin IIA peptide; P26447; S100A4/TAMRA-MyoIIA peptide fluorescence polarization; inhibition, % at 10.7 µM; actives 0.14% (n = 360,000); AID 652163;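 active = mean inhibition of at least 70% across replicates, with every replicate also reaching that level; inconclusive = mean inhibition reaches 70% but some replicates fall short; inactive = mean inhibition below 70%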
Target sequence (P26447 whole entry, looked up): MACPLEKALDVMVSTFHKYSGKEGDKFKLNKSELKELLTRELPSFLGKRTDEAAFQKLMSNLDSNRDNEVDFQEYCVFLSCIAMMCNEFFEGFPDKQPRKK
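Material: human S100A4 monomer with TAMRA-labelled myosin IIA peptide; buffer or medium: HEPES pH 7.2 with CaCl2, KCl, NaCl, DTT, Triton; compound dosing: one concentration per compound; schedule: 5 min incubation before reading; benchmarks: neutral control DMSO, positive control TFP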
rRNA inh HTS: inhibits bacterial ribosomal RNA function over humanized ribosomes. E. coli WT GFP vs humanized-ribosome RFP mutants, fluorescence, 24 h; active compounds read low; DMSO median 0, no signal -100. GFP signal change (wild-type ribosome), % (test concentration not listed). actives 1.6% (n = 350,000). AID 720706;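 active = significant combined selectivity score with lowered wild-type GFP, culture density cut under 30%, mutant RFP and density less affected; inactive = any of these conditions unmet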
DENV2 CPE: inhibitors of DENV2 cytopathic effect; DENV2-infected cells, cytopathic effect rescue, plate reader; CPE inhibition, % at 9.99 µM; actives 1.7% (n = 350,000); AID 651640; in the data active = CPE inhibition above about 20%, passing the limit was not always enough; inconclusive = no clear call, values can overlap the other calls; tested in BHK-21 cells
PfHsp90 set2: reduces growth (ATP signal) of yeast expressing P. falciparum Hsp90 | inhibition, % at 9.4 µM | AID 504621 | S. cerevisiae expressing PfHsp90, BacTiter-Glo ATP, 48 h; yeast lacking PDR1 and PDR3 efflux regulators | actives 0.32% (n = 310,000);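 active = every replicate shows inhibition above about 80%, whatever the replicate mean, limit read from the data; inconclusive = mean inhibition reaches the set limit but some replicate falls short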
Cneo AK release: Cryptococcus neoformans lysis via adenylate kinase release. lysis activity, % at 15 µM. AID 651654. C. neoformans lysis, adenylate kinase release luminescence, 4 h; normalised: neutral wells 0, clomiphene wells 100. actives 0.2% (n = 360,000);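 active = mean lysis activity across replicates of at least 80%, whatever share of replicates individually reach that level; inactive = mean lysis activity below 80%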
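Material: C. neoformans cells | Amount: Yeast cell density of 5 × 10^6 cells/mL | Medium: Fresh YPD growth medium | Dosing: Single dose | Times: Static 4 h at 37 °C with compound, 1 h detection | Detection: AK luminescence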
Of the large screens only hits and unclear results are named; the others gave an inactive call; ! = repeats disagree.

COc1ccc2c3c(n(C)c2c1)[C@H](CO)N(C(=O)CN(C)C)CC31CCN(C(=O)C2CCC2)CC1	none (no result: PfHsp90 set2, Cneo AK release)
CO[C@@H]1CN(C)C(=O)c2ccc(NC(=O)C3CCOCC3)cc2OC[C@H](C)N(Cc2cccnc2)C[C@H]1C	none (no result: PfHsp90 set2)
CCC(=O)Nc1ccc2c(c1)OC[C@@H](C)N(C(=O)CN(C)C)C[C@H](C)[C@H](OC)CN(C)C2=O	none (no result: PfHsp90 set2)
CCC(=O)NC[C@H]1[C@H](c2ccc(-c3cccc(F)c3)cc2)[C@H](CO)N1C(=O)CC	DENV2 CPE 29 (no result: PfHsp90 set2)
CC(=O)NC[C@H]1[C@@H](c2ccc(-c3cccc(F)c3)cc2)[C@H](CO)N1C(C)=O	none (no result: PfHsp90 set2)
Nc1ncccc1C(=O)OCC(=O)N1CCN(S(=O)(=O)c2ccc(Cl)cc2)CC1	DENV2 CPE 45 (no result: PfHsp90 set2)
COC(=O)[C@]1(CCC(=O)OC(C)(C)C)N=C(c2ccc(OCCCO)cc2)O[C@@H]1c1ccccc1	none (no result: rRNA inh HTS, PfHsp90 set2)
Cc1noc(C)c1NC(=O)Nc1ccc2c(c1)C(=O)N([C@H](C)CO)C[C@H](C)[C@H](CN(C)Cc1ccc(C(=O)Nc3ccccc3N)cc1)O2	DENV2 CPE 22 (no result: PfHsp90 set2)
COCCCNC(=S)N1CCN(c2nc3ccccc3s2)CC1	rRNA inh HTS -29.8 (no result: Cneo AK release)
COc1ccccc1Cc1c(-c2ccc(C)cc2)nc2c(C)cc(Br)cn12	none (no result: PfHsp90 set2)
O=C(c1ccc(F)cc1)N1CCCCN2[C@H](CO)[C@@H](c3ccc(-c4ccc(F)cc4)cc3)[C@@H]2C1	none (no result: rRNA inh HTS, PfHsp90 set2)
Cc1c(NC(=O)c2ccc([N+](=O)[O-])o2)cccc1-c1nc2ncccc2o1	rRNA inh HTS -24
COCCNC(=S)N1CCN(c2nc3ccccc3s2)CC1	rRNA inh HTS -26.3 (no result: Cneo AK release)
C[C@@H]1CN([C@@H](C)CO)C(=O)c2cc(/C=C/c3ccccc3)cnc2O[C@@H]1CN(C)C	none (no result: PfHsp90 set2)
C[C@@H]1CCCCO[C@@H](CN(C)Cc2ccncc2)[C@@H](C)CN([C@@H](C)CO)C(=O)c2cc(NC(=O)c3ccncc3)ccc2O1	Cneo AK release 89 (no result: DENV2 CPE, PfHsp90 set2)
COCC(=O)Nc1ccc2c(c1)C(=O)N(C)C[C@@H](OC)[C@H](C)CN(Cc1cc(-c3ccccc3)on1)[C@H](C)CO2	none (no result: PfHsp90 set2)
O=C(CCc1nc2ccccc2c(=O)[nH]1)N1CCCc2ccccc21	DENV2 CPE 53 (no result: Cneo AK release)
C[C@H](CO)N1C[C@H](C)[C@@H](CN(C)C(=O)c2ccc3c(c2)OCO3)Oc2ncc(C3=CCCC3)cc2C1=O	none (no result: PfHsp90 set2)
CC(=O)n1cc([C@@H]2C=C(C(=O)O)O[C@H](OCc3ccc(CO)cc3)C2)c2ccccc21	DENV2 CPE 28.5!
CC(C)(CC(=O)O)CC(=O)NCc1c(Cl)cccc1Sc1ccc(Cl)cc1	rRNA inh HTS -40 (no result: PfHsp90 set2)
COC(=O)[C@H]1COC(c2ccc(OCCCO)cc2)=N1	none (no result: rRNA inh HTS, PfHsp90 set2)
C[C@H]1CN([C@@H](C)CO)C(=O)c2cccc(NC(=O)Nc3ccc4c(c3)OCO4)c2O[C@H]1CN(C)S(=O)(=O)c1cn(C)cn1	none (no result: PfHsp90 set2)
CCNC(=O)C[C@H]1CC[C@@H]2[C@H](COc3ccc(NC(=O)Nc4ccccc4F)cc3C(=O)N2C)O1	none (no result: PfHsp90 set2)
CO[C@H]1CN(C)C(=O)c2ccc(NC(=O)NC(C)C)cc2OC[C@@H](C)N(S(C)(=O)=O)C[C@@H]1C	DENV2 CPE 42.7 (no result: PfHsp90 set2, Cneo AK release)
O=C1CC(c2ccccc2)=NN1c1nc(-c2ccccc2)cs1	PfHsp90 set2 92 (no result: Cneo AK release)
COc1ccc2c3c([nH]c2c1)[C@H](CO)N(C(=O)NC(C)C)CC31CN(Cc2ccccc2)C1	AF4-AF9 inh 26 (no result: PfHsp90 set2, Cneo AK release)
O=C(Nc1ccccc1)N1CCCCN2[C@H](CO)[C@@H](c3ccc(Br)cc3)[C@@H]2C1	none (no result: PfHsp90 set2)
COc1cc(C(=O)N(C)CCOc2ccc(C)cc2)ccc1OC1CCN(C(C)=O)CC1	none (no result: rRNA inh HTS)
CCCC#Cc1ccc2c(c1)O[C@H](CN(C)CC1CC1)[C@H](C)CN([C@@H](C)CO)S2(=O)=O	none (no result: PfHsp90 set2)
Cc1ccc(COCCN2CCN(S(=O)(=O)c3ccc(C)cc3)CCC2=O)cc1	none
CN(C)c1ccc(C(CNC(=O)c2ccccc2F)c2c[nH]c3ccccc23)cc1 (configuration not stated)	none (no result: PfHsp90 set2, Cneo AK release)
COc1cccc(C(NC(C)=O)c2ccc3cccnc3c2O)c1 (configuration not stated)	AF4-AF9 inh 26.1
CN(C)S(=O)(=O)Nc1cc(Cl)cc(Cl)c1	rRNA inh HTS -37 (no result: Cneo AK release)
Cn1cnc(S(=O)(=O)N[C@@H]2C=C[C@@H](CC(=O)NCC3CC3)O[C@H]2CO)c1	S100A4 MyoIIA 108, DENV2 CPE inconclusive (no result: PfHsp90 set2)
C[C@H](CO)N1C[C@H](C)[C@@H](CN(C)CC2CC2)Oc2c(NC(=O)c3cnccn3)cccc2C1=O	none (no result: PfHsp90 set2)
COc1ccc(N2CCN(C(=O)CCc3c[nH]c4ccccc34)CC2)cc1	none (no result: Cneo AK release)
O=C(NCC[C@@H]1CC[C@H](NC(=O)C2CCCCC2)[C@H](CO)O1)c1cnccn1	none (no result: PfHsp90 set2)
O=[N+]([O-])c1cccc(NC(=S)N2CCc3ccccc3C2)c1	rRNA inh HTS -30.5 (no result: Cneo AK release)
COc1ccc(NC(=O)N(C)C[C@H]2Oc3ccc(NC(=O)Cc4ccccc4)cc3CC(=O)N([C@@H](C)CO)C[C@H]2C)cc1	none (no result: AF4-AF9 inh, S100A4 MyoIIA, DENV2 CPE, PfHsp90 set2, Cneo AK release)
CCNC(=O)[C@H]1[C@H](CO)[C@H]2Cn3c(ccc(-c4cccc(OC)c4)c3=O)[C@H]2N1C(=O)NC(C)C	DENV2 CPE 31 (no result: PfHsp90 set2)
Cc1ccc(NC(=S)NC(=O)C2CCC2)cc1C	DENV2 CPE 69
O=C(NC1CCCC1)[C@@H]1[C@@H](CO)[C@@H]2Cn3c(ccc(-c4ccccc4)c3=O)[C@H]1N2	none (no result: PfHsp90 set2, Cneo AK release)
O=C(CNCc1cccs1)Nc1ccc(S(=O)(=O)N2CCCCC2)cc1	none (no result: Cneo AK release)
COc1cc2ccccc2cc1C(=O)N(CCN(C)C)c1nc2c(OC)ccc(OC)c2s1	AF4-AF9 inh 50
Cc1nc2cc(Cl)c(Cl)cc2n1CCCO	rRNA inh HTS -22 (no result: AF4-AF9 inh, PfHsp90 set2)
CC1(C)CC(=O)C2=C(C1)Nc1ccccc1NC2c1ccc(F)c(F)c1 (configuration not stated)	DENV2 CPE 22.7
